Consider 13 molecules from ChEMBL document CHEMBL1128702, “Structure-activity relationships of the antimalarial agent artemisinin. 2. Effect of heteroatom substitution at O-11: synthesis and bioassay of N-alkyl-11-aza-9-desmethylartemisinins” (J Med Chem, 1995).

Series [1] concerns Plasmodium falciparum. Description: Relative potency was determined in vitro in paratized human whole blood against drug resistant strain of Plasmodium falciparum strain-Sierra Leone(D-6).
Series [2] has as its system Plasmodium falciparum. In words: Relative potency was determined in vitro in paratized human whole blood against drug resistant strain of Plasmodium falciparum strain-Indochina(W-2).
Series [3] in a line: Partition coefficient (logP). It is filed as physicochemical. The following applies: octanol/water. The gist of the method:
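log P measured by literature procedures using standard values, also calculated with CLOGP; UV detection at 330 nm for ketone standards and 216 nm for artemisinin derivatives; samples run in triplicate.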

Series [4] is filed under the species Homo sapiens. Description: Relative potency was determined in vitro in paratized human whole blood against […]strain of Plasmodium falciparum in WR(Walter Reed) army institute of research. It is filed as functional.
The species entered for series [5] is Homo sapiens. Description: Relative potency was determined in vitro in paratized human whole blood against chloroquine sensitive (D-6) strain of Plasmodium falciparum in University of mississippi using parasite lactate dehydrogenase assay. Format: functional. The gist of the method:
(§1)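 P. falciparum W-2 and D-6 tested at University of Mississippi by Makler parasite lactate dehydrogenase assay: pLDH reduces APAD to APADH (human RBC LDH does so only slowly); APADH detected colorimetrically via nitroblue tetrazolium reduction to blue formazan. Relative potencies derived as for the Walter Reed assay.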

The species named for series [6] is Homo sapiens. Description: Relative potency was determined in vitro in paratized human whole blood against […]strain of Plasmodium falciparum in University of mississippi using parasite lactate dehydrogenase assay. It is filed as functional. The gist of the method: as §1

The structures appear in SMILES notation.

For `C[C@@H]1CC[C@H]2CC(=O)N(CCN(C)C)C3O[C@@]4(C)CC[C@@H]1[C@]32OO4` (stereo partly drawn), in the series on Plasmodium falciparum [1], the Relative potency came to 37%.
A word on the logP: it is the decadic logarithm of the partition coefficient of the neutral form, usually between octanol and water. Low readings indicate lower lipophilicity, high ones higher lipophilicity. Turning to `C[C@@H]1CC[C@H]2CC(=O)N(Cc3ccc(Cl)cc3)C3O[C@@]4(C)CC[C@@H]1[C@]32OO4` (stereo partly drawn), the Relative potency in the series with Plasmodium falciparum [2] amounted to 69%; in the series listed under Homo sapiens [4], 69%; in the series filed under Homo sapiens [5], 128%; in the series filed under Homo sapiens [6], 311%; in the series with Plasmodium falciparum [1], 111%. In series [3], this molecule gave a logP of 3.96.
For the molecule `C[C@@H]1CC[C@H]2CC(=O)N(CCCCCC(=O)O)C3O[C@@]4(C)CC[C@@H]1[C@]32OO4` (stereo partly drawn), the Relative potency is 2% with Plasmodium falciparum [2] and 12% with Plasmodium falciparum [1].
Consider `CC(C)CN1C(=O)C[C@@H]2CC[C@@H](C)[C@@H]3CC[C@@]4(C)OO[C@@]23C1O4` (stereo partly drawn), for which the Relative potency came to 105% in the series on Plasmodium falciparum [2]; 105% in the series listed under Homo sapiens [4]; 155% in the series listed under Homo sapiens [5]; 227% in the series listed under Homo sapiens [6]; 145% in the series on Plasmodium falciparum [1]. This molecule registered a logP in series [3] of 3.01.
In the case of `C[C@@H]1CC[C@H]2CC(=O)N(CCc3ccccc3)C3O[C@@]4(C)CC[C@@H]1[C@]32OO4` (stereo partly drawn), the Relative potency stood at 143% in the series with Plasmodium falciparum [2]; 143% in the series filed under Homo sapiens [4]; 187% in the series listed under Homo sapiens [5]; 204% in the series filed under Homo sapiens [6]; 197% in the series with Plasmodium falciparum [1]. Besides, in series [3], the lipophilicity (logP) turned out to be 3.5.
As to `CCCCCN1C(=O)C[C@@H]2CC[C@@H](C)[C@@H]3CC[C@@]4(C)OO[C@@]23C1O4` (stereo partly drawn), the Relative potency in the series on Plasmodium falciparum [2] was found to be 63%; in the series with Plasmodium falciparum [1], 110%. Also, the logP in series [3] was 3.67.
As for `CCCN1C(=O)C[C@@H]2CC[C@@H](C)[C@@H]3CC[C@@]4(C)OO[C@@]23C1O4` (stereo partly drawn), the Relative potency is listed as 111% with Plasmodium falciparum [2] and 75% in the series on Plasmodium falciparum [1]. The same molecule had a logP in series [3] of 2.61.
For `CC(C)CCN1C(=O)C[C@@H]2CC[C@@H](C)[C@@H]3CC[C@@]4(C)OO[C@@]23C1O4` (stereo partly drawn), in that order: 92%, 149% and 3.54.
As for `C[C@@H]1CC[C@H]2[C@@H](C)C(=O)O[C@@H]3O[C@@]4(C)CC[C@@H]1[C@]32OO4` [ARTEMISININ], the Relative potency in the series on Plasmodium falciparum [2] and in the series with Plasmodium falciparum [1] was 100% throughout.
In the case of `C[C@@H]1CC[C@H]2CC(=O)N(Cc3ccccc3)C3O[C@@]4(C)CC[C@@H]1[C@]32OO4` (stereo partly drawn), the Relative potency in the series with Plasmodium falciparum [2] is recorded as 217%; in the series filed under Homo sapiens [4], 217%; in the series filed under Homo sapiens [5], 146%; in the series filed under Homo sapiens [6], 252%; with Plasmodium falciparum [1] it was 189%.
`C[C@@H]1CC[C@H]2CC(=O)N(CCCc3ccccc3)C3O[C@@]4(C)CC[C@@H]1[C@]32OO4` (stereo partly drawn): the Relative potency stood at 105% in the series with Plasmodium falciparum [2]; 105% in the series filed under Homo sapiens [4]; 147% in the series filed under Homo sapiens [5]; 281% in the series listed under Homo sapiens [6]; 205% with Plasmodium falciparum [1]. For the same molecule, the logP in series [3] was determined as 4.03.
The molecule `C[C@@H]1CC[C@H]2CC(=O)N(CC(=O)O)C3O[C@@]4(C)CC[C@@H]1[C@]32OO4` (stereo partly drawn) registered a logP in series [3] of 1.69. Besides, the Relative potency with Plasmodium falciparum [1] came out at 6%.
With `C[C@@H]1CC[C@H]2CC(=O)N(C)C3O[C@@]4(C)CC[C@@H]1[C@]32OO4` (stereo partly drawn), the Relative potency is given as 500% in the series on Plasmodium falciparum [2] and 213% in the series on Plasmodium falciparum [1]. For the same molecule, the logP in series [3] amounted to 1.55.
